A selection: hits, their analogues and other compounds. The true share with any hit is near 0.81%.
PKD1 inh – inhibitors of human PKD1 kinase; hit rate 0.056% among 200,000; PKD1 kinase fluorescence polarization assay; inhibition, % (test concentration not listed); in the data active = inhibition above about 50%
HMGR II inh – inhibitors of class II HMG-CoA reductase from Enterococcus faecalis. purified E. faecalis HMGR, NADPH absorbance 340 nm kinetic. inhibition, % at 10 µM. hit rate 0.41% among 190,000. AID 1066;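 active = inhibition above a set limit, the median over all tested compounds plus 3 SD, cut at about 9.5% in these data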;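 also: enzyme runs in reverse so mevalonate oxidation gives rising NADPH absorbance; 0% = complete reaction with DMSO and 100% = background rate lacking mevalonate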
DTT redox prof – compounds producing H2O2 with reducing agent – biochemical, NIH compound library profiling, artefact control for MLSCN library redox annotation, primary screen; hit rate 0.03% among 200,000; activation, % at 10 µM; DTT-dependent redox cycling H2O2, phenol red/HRP absorbance; 100% = 100 µM peroxide control, 0% = buffer;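 active = activation of at least 50% relative to the plate's high and low controls in the primary single-dose screen; inactive = activation below 50%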;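 also: compound incubated with DTT at 0.8 mM final as the reducing agent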
Pf gametocyte – kills late stage P. falciparum gametocytes | P. falciparum stage V gametocytes, ATP luminescence, 24 h | inhibition, % at 10.9 µM | hit rate 0.065% among 150,000;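 active = inhibition above the mean plus 3 SD of compounds within the control limits, set per campaign, cut at about 38% in these data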;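 also: 0% = DMSO wells and 100% = medium only without gametocytes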
Rad51 HR inh – Rad51 (human) homologous recombination inhibition. Q06609. hRad51 DNA strand exchange, fluorescence dequenching. inhibition, % at 10 µM. hit rate 0.085% among 200,000. AID 1385;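 active = inhibition above 40% at the single screening dose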;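 also: 0% = DMSO control wells and 100% = blanks with heterologous ssDNA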
Target sequence (Q06609 whole entry, looked up): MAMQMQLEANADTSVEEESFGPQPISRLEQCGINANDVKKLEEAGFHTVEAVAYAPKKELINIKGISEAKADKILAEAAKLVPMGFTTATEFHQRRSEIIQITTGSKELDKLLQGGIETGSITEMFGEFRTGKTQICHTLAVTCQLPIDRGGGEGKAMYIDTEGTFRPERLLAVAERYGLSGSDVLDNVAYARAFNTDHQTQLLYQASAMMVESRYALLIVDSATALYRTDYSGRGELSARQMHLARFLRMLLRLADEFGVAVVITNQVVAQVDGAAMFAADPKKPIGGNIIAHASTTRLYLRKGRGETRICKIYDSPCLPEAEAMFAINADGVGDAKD
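System: human Rad51 nucleoprotein filaments preassembled on unlabelled ssDNA. Reagent: labelled 47-mer dsDNA for strand exchange. Schedule: 30-min compound preincubation and 15-min exchange, both room temperature. Measured by: FRET fluorescence dequenching, excitation 485 nm, emission 520 nm. Read-out: Fluorescence-based percent inhibition, control- and blank-normalised. Benchmarks: plate controls and plate blanks.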
Calpain2 inh – inhibitors of pig calpain II. AID 1236. hit rate 0.37% among 220,000. purified calpain II, fluorogenic peptide substrate, 30 min. inhibition, % at 16 µM;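 active = inhibition above about 50%, limit read from the data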
The depositor's hits bear a star; nt = no result shown.

SMILES	PKD1 inh	HMGR II inh	DTT redox prof	Pf gametocyte	Rad51 HR inh	Calpain2 inh
Cn1nnnc1SC(C(=O)Nc1cccc(C(F)(F)F)c1)c1ccccc1 (stereo unspecified)	2	2	0	10	-19	54*
Cc1ccc(N2CCN(C(=O)c3ccccc3)CC2)c(C)c1	-8	-5	0	-8	4	0
Cc1ccc(S(=O)(=O)N2[C@@H](c3cccc(Cl)c3)C(C(=O)O)=CC[C@H]2c2cccs2)cc1	nt	nt	nt	0	nt	nt
COc1cccc(C2=CC(c3ccc(OC)c(OC)c3)NC(=S)N2)c1 (stereo unspecified)	nt	nt	nt	3	-7	59*
COc1ccc(OC)c(Nc2nc(NCCCN(C)C)nc(N)c2[N+](=O)[O-])c1	nt	nt	nt	-6	41*	-4
O=C1CC(Sc2ncccn2)C(=O)N1c1ccccc1 (stereo unspecified)	-4	-3	0	nt	-7	-21
CCOc1ccc(NC(=O)c2ccccc2SC)cc1	nt	nt	nt	-21	0	15
Cc1ccc(Nc2nc(-c3ccc(S(=O)(=O)N4CCOCC4)cc3)cs2)cc1Cl	1	-2	0	nt	nt	60*
CCS(=O)(=O)NCC(c1cccnc1)N1CCN(c2ccc(OC)cc2)CC1 (stereo unspecified)	-3	-5	-2	-5	7	63*
COc1ccc(N2CCN(C(c3cccs3)C(C)NS(C)(=O)=O)CC2)cc1 (stereo unspecified)	0	-1	-2	-14	-3	51*
O=C(Nc1ccccc1C(=O)N1CCCC1)C1COc2ccccc2O1 (stereo unspecified)	66*	-1	0	-13	1	27
CCCNc1nc(C)cc(-c2cc(-c3ccc(Cl)cc3)on2)n1	nt	nt	nt	1	-1	-9
O=C(NCCC1=CCCCC1)C1CCC(CNS(=O)(=O)c2ccccc2)CC1 (stereo unspecified)	-12	0	0	-7	nt	29
CSC(C(=O)c1cc2ccccc2o1)c1ccccc1 (stereo unspecified)	nt	nt	nt	-51	nt	nt
CS/C(=N\S(=O)(=O)c1cccs1)Nc1cccc(Cl)c1C	4	2	0	nt	-2	30
Cc1cccc(C(=O)Nc2cccc(-c3ccc4nncn4n3)c2)c1	-6	-1	0	0	3	-9
CC(=O)Oc1ccc(C(=O)Nc2cccc(-c3nnc(-c4ccco4)o3)c2)cc1	nt	nt	nt	10	-3	0
CCOC(=O)C1CCN(S(=O)(=O)c2cc(Br)cc3c2N(C(=O)C2CC2)CC3)CC1	2	1	1	nt	4	61*
CC(C)C[C@H](NC(=O)c1[nH]cnc1C(=O)N[C@@H](C)c1ccccc1)C(=O)OCc1ccccc1	nt	nt	nt	nt	-3	56*
CN(C)S(=O)(=O)c1cccc(C(=O)Nc2ccc(S(=O)(=O)N3CCCC3)cc2)c1	-4	14*	-3	16	4	20
CCOC(=O)c1[nH]c2cc3c(cc2c1NC(=O)CN1CCN(CCO)CC1)OCO3	nt	nt	nt	-10	1	-331
CC1(C)CC(=O)C(C2C3=C(CC(C)(C)CC3=O)Oc3c(Br)cc(Br)cc32)=C(O)C1 (stereo unspecified)	nt	nt	nt	-17	nt	nt
CC1(C)CC(C)(c2ccc(O)cc2O)N(c2cccc(Cl)c2)C(=S)N1 (stereo unspecified)	-5	11*	1	-11	-11	-34
CN1CCN(CCc2nc3cc(NC(=O)c4ccco4)ccc3n2C)CC1	nt	nt	nt	-2	nt	54*
O=C(c1ccc2ccccc2n1)N1CCN(c2ccccc2)CC1	-8	0	3	11	4	-18
SMILES	PKD1 inh	HMGR II inh	DTT redox prof	Pf gametocyte	Rad51 HR inh	Calpain2 inh
CC1=C(C(N)=O)S(=O)(=O)c2ccccc21	nt	nt	nt	nt	1	-6
COc1cccc(CN(C)CC(=O)Nc2cccc(S(N)(=O)=O)c2)c1OC	-9	0	5	-24	-1	28
CNC(=O)CN(c1cccc(Br)c1)S(C)(=O)=O	-4	-2	1	nt	-8	-27
COc1cc(C2C3=C(CCCC3=O)Nc3ccc4ncccc4c32)ccc1O (stereo unspecified)	-4	-3	-2	-9	-8	23
O=C(N/N=C/c1cc(Br)cc(Br)c1O)c1cccc(N2CCCC2=O)c1	-5	14*	0	7	-21	-195
COc1ccc(CNc2oc(COc3ccc(Cl)cc3)nc2C#N)cc1	-15	-4	-1	8	3	54*
CC1=NC(C#N)=C(C#N)NC(C)(C)C1	-1	7	0	5	-7	-18
CC(NC(=O)CCc1nnc(CCCc2ccccc2)o1)c1ccccc1 (stereo unspecified)	6	-2	1	50*	-3	-23
CCOc1cc(/C=N/Nc2ccc(C(=O)O)cc2)ccc1OC(=O)c1ccccc1C	nt	nt	nt	-5	0	82*
O=C(/C=C/c1ccc(Cl)c([N+](=O)[O-])c1)Nc1ccc(NC(=O)c2ccco2)cc1	4	-1	0	-6	-6	-31
Cc1ccc(N2CCCn3c2cc(C)c(C#N)c3=O)cc1C	-12	9.8*	1	16	0	-1
COc1cc(C(=O)O)c2c(c1C)OC(=O)c1c(C)cc(O)c(C=O)c1O2	nt	nt	nt	nt	61*	nt
CCCc1cc(=O)[nH]c(SCc2ccccc2)n1	-5	-1	0	nt	-13	5
COc1ccccc1-c1nnc(SCC(=O)NCc2c(C)c(Cl)cc(C(C)C)c2O)o1	-10	-3	31	-9	nt	51*
CC(C)(C)OC(=O)CNC(=O)c1nc[nH]c1C(=O)N1CCc2ccccc2C1	nt	nt	nt	7	nt	nt
Cc1cc(OCC(O)CN2CCN(c3ccccn3)CC2)cc(C)c1Cl (stereo unspecified)	nt	nt	nt	-10	nt	nt
O=C(NC(=S)N(CC1CCC1)CC1CCCO1)c1cccc([N+](=O)[O-])c1 (stereo unspecified)	-3	14*	0	11	2	-13
CC(C)C(=O)N1CCN(c2ccccc2N)CC1	-3	0	-2	nt	1	81*
Cc1nc(SC2CC(=O)N(c3ccccc3)C2=O)n[nH]1 (stereo unspecified)	-7	13*	0	8	-2	4
NNc1nc2c(Cl)ccc(Cl)c2s1	-6	19*	0	-9	-2	-13
Fc1ccc(C2=NN(c3ccccc3)C(c3ccco3)C2)cc1 (stereo unspecified)	-6	13*	-1	14	7	-73
Cn1cccc1C(=O)OCC(=O)N1c2ccccc2NC(=O)C1(C)C	-2	-2	-3	nt	-10	23
O=C(Nc1nc(-c2ccccc2)cs1)C1CCCO1 (stereo unspecified)	-6	0	0	1	-3	-2
O=C(Nc1ccc2ccccc2c1)C(=O)C1C(=O)Nc2ccccc21 (stereo unspecified)	nt	nt	nt	-13	-13	51*
CCOC(=O)C1=C(CSc2nc(CC)c(C)cc2C#N)OC(N)=C(C#N)C1c1ccc(OC)cc1 (stereo unspecified)	-10	-6	1	nt	-19	-88

Compound activity from PubChem.
